Measurements: ChEMBL document CHEMBL4732136, “Synthesis, Tumor Specificity, and Photosensitizing Efficacy of Erlotinib-Conjugated Chlorins and Bacteriochlorins: Identification of a Highly Effective Candidate for Photodynamic Therapy of Cancer” (J Med Chem, 2021)

Key:
[1] = Drug uptake in liver of SCID mouse xenografted with human UMUC3 cells at 0.25 micromol/kg, iv pretreated with compound followed by light irradiation at a dose of 135 J/cm2 and 75 mW/cm2 measured after 2 to 8 hrs by IVIS analysis; format: ADME, organism-based; conditions: in vivo, time 2-8 hrs, dose 0.25 µmol/kg
Outline: (§1)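 Female SCID mice with UMUC3 flank/shoulder tumors, 3 per group. PS in 1% Tween80/5% dextrose given iv at 0.47, 0.25 or 0.125 μmol/kg. Whole-body fluorescence imaging by IVIS at several times after injection; average radiant efficiency measured in tumor, liver and skin.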

[2] = Photosensitizing activity in human HN-85-1-3 cells assessed as induction of STAT3 cross-linking pretreated with compound followed by diode laser irradiation at 3 J/cm2 by immunoblot analysis (reference value: 0 %); format: functional
Outline: (§2)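 Primary HN-85-1-3 tumor epithelial cells loaded with graded PS doses; uptake quantified by fluorescence before light. Dishes irradiated at 37°C with 665 nm diode laser, 6 mW/cm², 3 J/cm² total. Cells lysed in RIPA immediately after light; STAT3 crosslinking and EGFR analysed by SDS-PAGE immunoblot.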

UMUC3 [3] = experiment: Photodynamic antitumor activity against human UMUC3 cells xenografted in SCID mouse assessed as tumor retention at 0.47 micromol/kg, iv pretreated with compound followed by light irradiation at a dose of 135 J/cm2 and 75 mW/cm2 measured at day 60 post dose relative to control; format: functional; conditions: dose 0.47 µmol/kg; time 60 day
Outline: (§3)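 UMUC3-bearing female SCID mice given iv PS in 1% Tween80/5% dextrose. Mice restrained and tumors irradiated at 665 nm, 135 J/cm² over 30 min at 75 mW/cm², at the time of maximal tumor uptake. Tumor regrowth measured daily for 60 days; mice euthanized above 400 mm³. Cure plotted as survival curves and compared by log-rank (Mantel-Cox) test.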

[4] = Drug uptake in human CFSE-stained HN-121 cells assessed as increase in drug retention at 1.6 uM in medium with 10% FBS followed by 48 hrs chase period by inverted fluorescence microscopic analysis; format: ADME, cell-based; conditions: hn-121, 48 h
FaDu [5] = experiment: Photodynamic antitumor activity against human FaDu cells xenografted in SCID mouse assessed as cure rate at 0.25 micromol/kg, iv pretreated with compound followed by light irradiation at a dose of 135 J/cm2 and 75 mW/cm2 measured after 60 days post dose relative to control; format: functional; conditions: dose 0.25 µmol/kg; time 60 day
Outline: (§4)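 FaDu-bearing female SCID mice (5 per group per experiment) given iv PS at 0.47, 0.25 or 0.125 μmol/kg in Tween80/dextrose. Tumors irradiated 24 h post-injection at 665 nm, 135 J/cm², 75 mW/cm². Tumor growth measured daily for 60 days, with euthanasia above 400 mm³. Cure taken as tumor-free at day 60; survival analysed by log-rank test.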

[6] = Drug uptake in skin of SCID mouse xenografted with human UMUC3 cells at 0.25 micromol/kg, iv pretreated with compound followed by light irradiation at a dose of 135 J/cm2 and 75 mW/cm2 measured after 2 to 8 hrs by IVIS analysis; format: ADME, organism-based, Skin of body; conditions: in vivo, time 2-8 hrs, dose 0.25 µmol/kg; outline: as §1
[7] = Drug uptake in skin of SCID mouse xenografted with FaDu cells at 0.47 to 0.125 micromol/kg, iv pretreated with compound followed by light irradiation at a dose of 135 J/cm2 and 75 mW/cm2 and measured at 24 hrs by IVIS analysis; format: ADME, organism-based, Skin of body; conditions: in vivo, dose 0.47-0.125 µmol/kg
Outline: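 Female SCID mice bearing FaDu tumors 4–5 mm in diameter, 3 per group. PS in 1% Tween80/5% dextrose given iv at 0.47, 0.25 or 0.125 μmol/kg. IVIS whole-body fluorescence imaged at several time points; average radiant efficiency measured in tumor, liver and skin.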

UMUC3 [8] = experiment: Photodynamic antitumor activity against human UMUC3 cells xenografted in SCID mouse assessed as tumor retention at 0.25 micromol/kg, iv pretreated with compound followed by light irradiation at a dose of 135 J/cm2 and 75 mW/cm2 measured at day 60 post dose relative to control; format: functional; conditions: dose 0.25 µmol/kg; time 60 day; outline: as §3
[9] = Drug uptake in tumor of SCID mouse xenografted with human UMUC3 cells at 0.25 micromol/kg, iv pretreated with compound followed by light irradiation at a dose of 135 J/cm2 and 75 mW/cm2 measured after 2 to 8 hrs by IVIS analysis; format: ADME, organism-based, Neoplasm; conditions: in vivo, time 2-8 hrs, dose 0.25 µmol/kg; outline: as §1
[10] = Drug uptake in tumor of SCID mouse xenografted with human UMUC3 cells at 0.125 micromol/kg, iv pretreated with compound followed by light irradiation at a dose of 135 J/cm2 and 75 mW/cm2 measured after 2 to 24 hrs by IVIS analysis; format: ADME, organism-based, Neoplasm; conditions: in vivo, time 2-24 hrs, dose 0.125 µmol/kg; outline: as §1
[11] = Drug uptake in skin of iv dosed SCID mouse xenografted with human UMUC3 cells by fluorescence imaging analysis; format: ADME, organism-based, Skin of body; conditions: in vivo
[12] = Drug uptake in human HN-143 cells assessed as increase in drug retention retention at 3 uM in medium with 10% FBS incubated for 5 hrs followed by 40 hrs chase period by inverted fluorescence microscopic analysis; format: ADME, cell-based; conditions: hn-143, 5 h
Outline: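 Five-day co-cultures of HN-143 tumor epithelial cells and HN-166 tumor fibroblasts, both primary head & neck tumor cultures grown on collagen-1 under selective media. PS in 10% FBS medium for 5 h, then 40 h chase without PS. Phase-contrast and fluorescence images taken at 100X with 500 ms exposure; signal normalized to recording time and cell number.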

FaDu [13] = experiment: Photodynamic antitumor activity against human FaDu cells xenografted in SCID mouse assessed as cure rate at 0.125 micromol/kg, iv pretreated with compound followed by light irradiation at a dose of 135 J/cm2 and 75 mW/cm2 measured for 60 days post dose relative to control; format: functional; conditions: dose 0.125 µmol/kg; time 60 day; outline: as §4
[14] = Drug uptake in liver of iv dosed SCID mouse xenografted with UMUC3 cells by fluorescence imaging analysis; conditions: in vivo
[15] = Drug uptake in tumor of iv dosed SCID mouse xenografted with human UMUC3 cells by fluorescence imaging analysis; format: ADME, organism-based, Neoplasm; conditions: in vivo
FaDu [16] = experiment: Photodynamic antitumor activity against human FaDu cels xenografted in SCID mouse assessed as cure rate at 0.47 micromol/kg, iv pretreated with compound followed by light irradiation at a dose of 135 J/cm2 and 75 mW/cm2 and measured at 24 hrs post dose relative to control; format: functional; conditions: dose 0.47 µmol/kg; outline: as §4
[17] = Drug uptake in liver of iv dosed SCID mouse xenografted with human UMUC3 cells by fluorescence imaging analysis; format: ADME, organism-based; conditions: in vivo
[18] = Drug uptake in human HN-85-1-3 cells assessed as photoreactivation by measuring fluorescence when irradiated with diode laser at 3J/cm2 by inverted fluorescence microscopic analysis (reference value: 0 FU); format: cell-based; outline: as §2
[19] = Drug uptake in skin of iv dosed SCID mouse xenografted with UMUC3 cells by fluorescence imaging analysis; conditions: in vivo

## CCC1=C(C)c2cc3[nH]c(cc4nc(c5c6[nH]c(cc1n2)c(C)c6C(=O)C5)[C@@H](CCC(=O)OC)[C@@H]4C)c(C)c3C(C)OCc1cccc(C#Cc2cccc(Nc3ncnc4cc(OCCOC)c(OCCOC)cc34)c2)c1 (some centres undefined)
[1]
  Drug uptake: Active
[2]
  Activity: 0.5%
UMUC3 [3]
  Activity: 74%
[4]
  Drug uptake: Active
FaDu [5]
  Activity: 80%
[6]
  Drug uptake: Active
[7]
  Drug uptake: Active
UMUC3 [8]
  Activity: 50%
[9]
  Drug uptake: Active
[10]
  Drug uptake: Active
[11]
  Drug uptake: Active
[12]
  Drug uptake: Active
FaDu [13]
  Activity: 0%
[14]
  Drug uptake: Active
[15]
  Drug uptake: Active
FaDu [16]
  Activity: 92%
[17]
  Drug uptake: Active
[18]
  Activity: 9 FU
[19]
  Drug uptake: Active
